ChEMBL document CHEMBL1821590, “Novel dihydropyrimidines and its pyrazole derivatives: synthesis and pharmacological screening” (Eur J Med Chem, 2011)
Values after ≈ are worked out from the molar mass of the structure shown.

Key:
Format in all cases: functional
[1] = tested on: Candida albicans; experiment: Antimicrobial activity against Candida albicans at 50 ug/ml by paper disc method; conditions: read-out: IZ
Outline: (§1)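 Paper disc method against A. niger and C. albicans, with compounds at 25, 50 and 100 µg/mL. Amphotericin-B as standard.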

[2] = tested on: Aspergillus niger; experiment: Antimicrobial activity against Aspergillus niger at 100 ug/ml by paper disc method; conditions: read-out: IZ; outline: as §1
[3] = tested on: Bacillus subtilis; experiment: Antimicrobial activity against Bacillus subtilis at 100 ug/ml by agar plate diffusion technique; conditions: read-out: IZ
Outline: (§2)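 Agar plate diffusion against E. coli, P. aeruginosa, S. aureus and B. subtilis, with compounds at 25, 50 and 100 µg/mL. Streptomycin as standard.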

[4] = tested on: Staphylococcus aureus; experiment: Antimicrobial activity against Staphylococcus aureus at 100 ug/ml by agar plate diffusion technique; conditions: read-out: IZ; outline: as §2
[5] = Antioxidant activity assessed as inhibition of lipid peroxidation using egg lecithin liposomes incubated for 1 hr
Outline: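 Egg lecithin (3 mg/mL, phosphate buffer pH 7.4) sonicated 10 min to form liposomes. Sample or ascorbic acid (12.5–100 µg/mL) added. Peroxidation induced with FeCl3 and L-ascorbic acid, 1 h at 37 °C. Stopped with HCl/TCA/TBA/BHA, boiled 15 min, centrifuged, supernatant read at 532 nm. Triplicate. % inhibition vs control. IC50 derived.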

[6] = tested on: Escherichia coli; experiment: Antimicrobial activity against Escherichia coli at 100 ug/ml by agar plate diffusion technique; conditions: read-out: IZ; outline: as §2
[7] = tested on: Candida albicans; experiment: Antimicrobial activity against Candida albicans at 100 ug/ml by paper disc method; conditions: read-out: IZ; outline: as §1
[8] = tested on: Metaphire posthuma; experiment: Anthelmintic activity against Pheretima posthuma assessed as time taken for complete parasite paralysis at 0.2% w/v
Outline: (§3)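 Earthworms (Pheretima posthuma) exposed to test solutions at 0.1, 0.2 and 0.5% w/v; time in minutes to complete paralysis (worms motionless) recorded. Albendazole as standard. Mean of three determinations ± S.D.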

[9] = Antioxidant activity assessed as nitric oxide radical scavenging activity after 150 mins
Outline: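 10 mM sodium nitroprusside (4 mL), PBS pH 7.4 (1 mL) and sample or ascorbic acid in DMSO (1 mL, 12.5–100 µg/mL), incubated 150 min at 25 °C. Nitrite detected with sulphanilic acid (5 min) then naphthylethylenediamine (30 min, diffused light). Read at […]. Triplicate. % inhibition = [1 − (Vt/Vc)] × 100. IC50 derived from it.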

[10] = tested on: Escherichia coli; experiment: Antimicrobial activity against Escherichia coli at 50 ug/ml by agar plate diffusion technique; conditions: read-out: IZ; outline: as §2
[11] = tested on: Metaphire posthuma; experiment: Anthelmintic activity against Pheretima posthuma assessed as time taken for parasite death at 0.2% w/v
Outline: (§4)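 Earthworms (Pheretima posthuma, spelled Perituma posthuma in text) exposed to test compounds at 0.1, 0.2 and 0.5% w/v. Albendazole served as standard, with an untreated control. Paralysis was recorded as the time until worms became motionless, then time to death was recorded, in minutes. Each value is the mean of three determinations with S.D.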

[12] = tested on: Staphylococcus aureus; experiment: Antimicrobial activity against Staphylococcus aureus at 25 ug/ml by agar plate diffusion technique; conditions: read-out: IZ; outline: as §2
[13] = tested on: Bacillus subtilis; experiment: Antimicrobial activity against Bacillus subtilis at 25 ug/ml by agar plate diffusion technique; conditions: read-out: IZ; outline: as §2
[14] = tested on: Metaphire posthuma; experiment: Anthelmintic activity against Pheretima posthuma assessed as time taken for parasite death at 0.5% w/v; outline: as §4
[15] = Antioxidant activity assessed as hydrogen peroxide scavenging activity after 10 mins
Outline: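 H2O2 (20 mM) in PBS pH 7.4. 1 mL of sample or ascorbic acid in methanol (12.5–100 µg/mL) added to 2 mL H2O2 solution. A230 read after 10 min. % inhibition = [1 − (Vt/Vc)] × 100. Triplicate, averaged. IC50 derived from % inhibition across concentrations.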

[16] = tested on: Bacillus subtilis; experiment: Antimicrobial activity against Bacillus subtilis at 50 ug/ml by agar plate diffusion technique; conditions: read-out: IZ; outline: as §2
[17] = tested on: Aspergillus niger; experiment: Antimicrobial activity against Aspergillus niger at 25 ug/ml by paper disc method; conditions: read-out: IZ; outline: as §1
[18] = Antiinflammatory activity assessed as inhibition of albumin denaturation at 100 ug/ml by UV-visible spectrophotometry
Outline: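 Compounds dissolved in minimal DMF, diluted in PBS pH 7.4 (final DMF <2.5%). 1 mL test solution (100 µg/mL) plus 1 mL 1% albumin in PBS, 15 min at 27 ± 1 °C, then heated 10 min at 60 ± 1 °C. After cooling, turbidity read at 660 nm. % inhibition = [(Vt/Vc) − 1] × 100 against a no-drug control. Triplicate, averaged. Diclofenac standard.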

[19] = Antioxidant activity assessed as potassium ferricyanide ion reducing power after 20 mins
Outline: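 Oyaizu method. Samples or ascorbic acid in DMF (12.5–100 µg/mL) mixed with 0.2 M phosphate buffer pH 6.6 and 1% potassium ferricyanide, 20 min at 50 °C. 10% TCA added, centrifuged. Supernatant mixed with water and 0.1% FeCl3, read at 700 nm. % = [(Vt/Vc) − 1] × 100. IC50 derived.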

[20] = tested on: Metaphire posthuma; experiment: Anthelmintic activity against Pheretima posthuma assessed as time taken for complete parasite paralysis at 0.5% w/v; outline: as §3
[21] = tested on: Metaphire posthuma; experiment: Anthelmintic activity against Pheretima posthuma assessed as time taken for complete parasite paralysis at 0.1% w/v; outline: as §3
[22] = tested on: Escherichia coli; experiment: Antimicrobial activity against Escherichia coli at 25 ug/ml by agar plate diffusion technique; conditions: read-out: IZ; outline: as §2
[23] = tested on: Candida albicans; experiment: Antimicrobial activity against Candida albicans at 25 ug/ml by paper disc method; conditions: read-out: IZ; outline: as §1
[24] = tested on: Metaphire posthuma; experiment: Anthelmintic activity against Pheretima posthuma assessed as time taken for parasite death at 0.1% w/v; outline: as §4
[25] = tested on: Staphylococcus aureus; experiment: Antimicrobial activity against Staphylococcus aureus at 50 ug/ml by agar plate diffusion technique; conditions: read-out: IZ; outline: as §2
[26] = tested on: Aspergillus niger; experiment: Antimicrobial activity against Aspergillus niger at 50 ug/ml by paper disc method; conditions: read-out: IZ; outline: as §1
[27] = tested on: Pseudomonas aeruginosa; experiment: Antimicrobial activity against Pseudomonas aeruginosa at 100 ug/ml by agar plate diffusion technique; conditions: read-out: IZ; outline: as §2
[28] = tested on: Pseudomonas aeruginosa; experiment: Antimicrobial activity against Pseudomonas aeruginosa at 50 ug/ml by agar plate diffusion technique; conditions: read-out: IZ; outline: as §2
[29] = tested on: Pseudomonas aeruginosa; experiment: Antimicrobial activity against Pseudomonas aeruginosa at 25 ug/ml by agar plate diffusion technique; conditions: read-out: IZ; outline: as §2

## CSc1nc(-c2ccco2)c(C#N)c(=O)n1C
[1]
  zone of inhibition at 50 µg/mL: 16.8 mm
[2]
  zone of inhibition at 100 µg/mL: 23.5 mm
[3]
  zone of inhibition at 100 µg/mL: 15.6 mm
[4]
  zone of inhibition at 100 µg/mL: 12.6 mm
[5]
  IC50: 90 µg/mL (≈ 364 µM)
[6]
  zone of inhibition at 100 µg/mL: 7.82 mm
[7]
  zone of inhibition at 100 µg/mL: 18.4 mm
[8]
  Time: 36.59 min
[9]
  IC50: 108 µg/mL (≈ 437 µM)
[10]
  zone of inhibition at 50 µg/mL: 6.12 mm
[11]
  Time: 55.49 min
[12]
  zone of inhibition at 25 µg/mL: 7.06 mm
[13]
  zone of inhibition at 25 µg/mL: 11.1 mm
[14]
  Time: 53.98 min
[15]
  IC50: 79 µg/mL (≈ 319 µM)
[16]
  zone of inhibition at 50 µg/mL: 12.2 mm
[17]
  zone of inhibition at 25 µg/mL: 12.3 mm
[18]
  inhibition: 57.2%
[19]
  IC50: 68 µg/mL (≈ 275 µM)
[20]
  Time: 32.55 min
[21]
  Time: 42.68 min
[22]
  zone of inhibition at 25 µg/mL: 5.74 mm
[23]
  zone of inhibition at 25 µg/mL: 13 mm
[24]
  Time: 60.18 min
[25]
  zone of inhibition at 50 µg/mL: 9.12 mm
[26]
  zone of inhibition at 50 µg/mL: 15.9 mm

## CSc1nc(-c2ccc(N(C)C)cc2)c(C#N)c(=O)n1C
[1]
  zone of inhibition at 50 µg/mL: 14.4 mm
[2]
  zone of inhibition at 100 µg/mL: 19.7 mm
[3]
  zone of inhibition at 100 µg/mL: 20.3 mm
[4]
  zone of inhibition at 100 µg/mL: 9.38 mm
[5]
  IC50: 98 µg/mL (≈ 326 µM)
[27]
  zone of inhibition at 100 µg/mL: 10.6 mm
[7]
  zone of inhibition at 100 µg/mL: 17.9 mm
[28]
  zone of inhibition at 50 µg/mL: 8.52 mm
[8]
  Time: 44.52 min
[9]
  IC50: 93 µg/mL (≈ 310 µM)
[11]
  Time: 55.59 min
[12]
  zone of inhibition at 25 µg/mL: 6.38 mm
[13]
  zone of inhibition at 25 µg/mL: 10.3 mm
[14]
  Time: 54.1 min
[15]
  IC50: 84 µg/mL (≈ 280 µM)
[16]
  zone of inhibition at 50 µg/mL: 13.9 mm
[17]
  zone of inhibition at 25 µg/mL: 11.1 mm
[18]
  inhibition: 19.3%
[19]
  IC50: 78 µg/mL (≈ 260 µM)
[20]
  Time: 40.22 min
[21]
  Time: 35.25 min
[23]
  zone of inhibition at 25 µg/mL: 11.8 mm
[24]
  Time: 47.57 min
[29]
  zone of inhibition at 25 µg/mL: 6.06 mm
[25]
  zone of inhibition at 50 µg/mL: 8.25 mm
[26]
  zone of inhibition at 50 µg/mL: 14.5 mm

## CSc1nc(-c2cccs2)c(C#N)c(=O)n1C
[1]
  zone of inhibition at 50 µg/mL: 13.8 mm
[2]
  zone of inhibition at 100 µg/mL: 22.6 mm
[3]
  zone of inhibition at 100 µg/mL: 18.5 mm
[4]
  zone of inhibition at 100 µg/mL: 11.1 mm
[5]
  IC50: 83 µg/mL (≈ 315 µM)
[6]
  zone of inhibition at 100 µg/mL: 8.78 mm
[7]
  zone of inhibition at 100 µg/mL: 21.8 mm
[8]
  Time: 38.48 min
[9]
  IC50: 87 µg/mL (≈ 330 µM)
[10]
  zone of inhibition at 50 µg/mL: 6.29 mm
[11]
  Time: 47.82 min
[12]
  zone of inhibition at 25 µg/mL: 6.29 mm
[13]
  zone of inhibition at 25 µg/mL: 10.4 mm
[14]
  Time: 42.34 min
[15]
  IC50: 72 µg/mL (≈ 273 µM)
[16]
  zone of inhibition at 50 µg/mL: 12.9 mm
[17]
  zone of inhibition at 25 µg/mL: 13 mm
[18]
  inhibition: 62.1%
[19]
  IC50: 71 µg/mL (≈ 270 µM)
[20]
  Time: 33.35 min
[21]
  Time: 39.78 min
[22]
  zone of inhibition at 25 µg/mL: 5.86 mm
[23]
  zone of inhibition at 25 µg/mL: 10.6 mm
[24]
  Time: 45.24 min
[25]
  zone of inhibition at 50 µg/mL: 8.92 mm
[26]
  zone of inhibition at 50 µg/mL: 15.6 mm

## CN[C@@H]1[C@H](O[C@H]2[C@H](O[C@H]3[C@H](O)[C@@H](O)[C@H](N=C(N)N)[C@@H](O)[C@@H]3N=C(N)N)O[C@@H](C)[C@]2(O)C=O)O[C@@H](CO)[C@H](O)[C@H]1O [STREPTOMYCIN]
[3]
  zone of inhibition at 100 µg/mL: 31.8 mm
[4]
  zone of inhibition at 100 µg/mL: 29.5 mm
[6]
  zone of inhibition at 100 µg/mL: 28.7 mm
[27]
  zone of inhibition at 100 µg/mL: 30.3 mm
[28]
  zone of inhibition at 50 µg/mL: 18.7 mm
[10]
  zone of inhibition at 50 µg/mL: 21.1 mm
[12]
  zone of inhibition at 25 µg/mL: 15.4 mm
[13]
  zone of inhibition at 25 µg/mL: 15.1 mm
[16]
  zone of inhibition at 50 µg/mL: 20.2 mm
[22]
  zone of inhibition at 25 µg/mL: 15.8 mm
[29]
  zone of inhibition at 25 µg/mL: 13.4 mm
[25]
  zone of inhibition at 50 µg/mL: 22.4 mm
